In ChEMBL document CHEMBL1122829, “Antimicrobial and cytotoxic properties of 9,10-dihydrophenanthrenes: structure-activity studies on juncusol” (J Med Chem, 1985):
Converted amounts (≈) assume the structure as drawn. The source made the active and inactive calls. The rule behind the calls is not given here.

Columns and labels:
[1] = test system: Candida albicans; assay: In vitro antimicrobial activity against Candida albicans ATCC 10231, tested at 50-0.1 ug/mL; i=Inactive at highest concentration; format: functional, organism-based
Procedure, shortened: (§1)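 Agar dilution/streak method; MIC (μg/mL) read as lowest concentration inhibiting growth. Each organism was streaked on agar plates holding serial dilutions of test agent over the range given in the line. "i" means no inhibition at the top concentration tested.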

[2] = test system: Klebsiella pneumoniae; assay: In vitro antimicrobial activity against Klebsiella pneumoniae ATCC 10031,tested at 50-0.1 ug/mL; i=Inactive at highest concentration; format: functional, organism-based; procedure, shortened: as §1
[3] = test system: Mycolicibacterium smegmatis; assay: In vitro antimicrobial activity against Mycobacterium smegmatis ATCC 607,tested at 50-0.1 ug/mL; format: functional; procedure, shortened: as §1
[4] = test system: Staphylococcus aureus; assay: In vitro antimicrobial activity against, Staphylococcus aureus ATCC 13709,tested at 50-0.1 ug/mL; format: functional; procedure, shortened: as §1
[5] = test system: Candida albicans; assay: In vitro antimicrobial activity against Candida albicans ATCC 10231, tested at 100-0.1 ug/mL; format: functional; procedure, shortened: as §1
[6] = test system: Klebsiella pneumoniae; assay: In vitro antimicrobial activity against Klebsiella pneumoniae ATCC 10031,tested at 100-0.1 ug/mL; i=Inactive at highest concentration; format: functional, organism-based; procedure, shortened: as §1
[7] = test system: Staphylococcus aureus; assay: In vitro antimicrobial activity against Staphylococcus aureus ATCC 13709,tested at 100-0.1 ug/mL; format: functional; procedure, shortened: as §1
[8] = test system: Mycolicibacterium smegmatis; assay: In vitro antimicrobial activity against Mycobacterium smegmatis ATCC 607,tested at 100-0.1 ug/mL; format: functional; procedure, shortened: as §1
[9] = test system: Klebsiella pneumoniae; assay: In vitro antimicrobial activity against Klebsiella pneumoniae ATCC 10031,tested at 100-0.1 ug/mL; Inactive at highest concentration; format: functional, organism-based; procedure, shortened: as §1
[10] = test system: L1210; assay: In vitro cytotoxic activity against,L-1210 mouse lymphocytic leukemia cell culture (ATCC CCL-219); format: functional, cell-based
Procedure, shortened: (§2)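 L1210 (ATCC 219) cells: 1×10^4 cells per well seeded in DMEM with 5% bovine serum and grown 48 h at 37 °C under 5% CO2. Agent was added from a 10 mg/mL stock in 95% ethanol via 2× medium and incubated a further 48 h. The nonadherent cells were dispersed by pipetting, diluted in balanced salts solution and counted by hemocytometer or Coulter counter. IC50 is the dose giving 50% of control count.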

[11] = test system: Staphylococcus aureus; assay: In vitro antimicrobial activity against, Staphylococcus aureus ATCC 13709,tested at 100-0.1 ug/mL; format: functional; procedure, shortened: as §1
[12] = test system: B16; assay: In vitro cytotoxic activity against,B-16 mouse melanoma (B-16); format: functional, cell-based
Procedure, shortened: (§3)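 B16 cells: 1×10^4 cells per well seeded in DMEM with 5% bovine serum and grown 48 h at 37 °C under 5% CO2. Agent was added from a 10 mg/mL stock in 95% ethanol via 2× medium and incubated a further 48 h. Cells were detached with 0.01% trypsin/0.1% EDTA in PBS for 5 min at 37 °C and counted. IC50 is the dose giving 50% of control cell count, taken from count versus concentration plots.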

[13] = test system: Candida albicans; assay: In vitro antimicrobial activity against Candida albicans ATCC 10231, tested at 100-0.1 ug/mL; i=Inactive at highest concentration; format: functional, organism-based; procedure, shortened: as §1
[14] = test system: Klebsiella pneumoniae; assay: In vitro antimicrobial activity against,Klebsiella pneumoniae ATCC 10031 tested at 100-0.1 ug/mL; i=Inactive at highest concentration; format: functional, organism-based; procedure, shortened: as §1
[15] = test system: Mycolicibacterium smegmatis; assay: In vitro antimicrobial activity against Mycobacterium smegmatis ATCC 607 tested at 100-0.1 ug/mL; i=Inactive at highest concentration; format: functional, organism-based; procedure, shortened: as §1
[16] = test system: Staphylococcus aureus; assay: In vitro antimicrobial activity against, Staphylococcus aureus ATCC 13709 tested at 100-0.1 ug/mL; i=Inactive at highest concentration; format: functional, organism-based; procedure, shortened: as §1
[17] = test system: Candida albicans; assay: In vitro antimicrobial activity against Candida albicans ATCC 10231, tested at 25-0.1 ug/mL; i=Inactive at highest concentration; format: functional, organism-based; procedure, shortened: as §1
[18] = test system: Klebsiella pneumoniae; assay: In vitro antimicrobial activity against Klebsiella pneumoniae ATCC 10031,tested at 25-0.1 ug/mL; i=Inactive at highest concentration; format: functional, organism-based; procedure, shortened: as §1
[19] = test system: Mycolicibacterium smegmatis; assay: In vitro antimicrobial activity against Mycobacterium smegmatis ATCC 607,tested at 25-0.1 ug/mL; format: functional; procedure, shortened: as §1
[20] = test system: Staphylococcus aureus; assay: In vitro antimicrobial activity against, Staphylococcus aureus ATCC 13709,tested at 25-0.1 ug/mL; format: functional; procedure, shortened: as §1
[21] = organism: Homo sapiens; assay: In vitro cytotoxic activity against, human lymphoblastic leukemia cell culture (CCRF-CEM); format: functional
[22] = test system: Klebsiella pneumoniae; assay: In vitro antimicrobial activity against Klebsiella pneumoniae ATCC 10031,tested at 100-0.1 ug/mL; format: functional; procedure, shortened: as §1
[23] = test system: B16; assay: In vitro cytotoxic activity against B-16 mouse melanoma (B-16); format: functional, cell-based; procedure, shortened: as §3
[24] = test system: Candida albicans; assay: In vitro antimicrobial activity against Candida albicans ATCC 10231 tested at 25-0.1 ug/mL; i=Inactive at highest concentration; format: functional, organism-based; procedure, shortened: as §1
[25] = test system: Klebsiella pneumoniae; assay: In vitro antimicrobial activity against Klebsiella pneumoniae ATCC 10031 tested at 25-0.1 ug/mL; i=Inactive at highest concentration; format: functional, organism-based; procedure, shortened: as §1
[26] = test system: L1210; assay: In vitro cytotoxic activity against L-1210 mouse lymphocytic leukemia cell culture (ATCC CCL-219); format: functional, cell-based; procedure, shortened: as §2
[27] = test system: Mycolicibacterium smegmatis; assay: In vitro antimicrobial activity against Mycobacterium smegmatis ATCC 607 tested at 25-0.1 ug/mL; format: functional; procedure, shortened: as §1
[28] = test system: Staphylococcus aureus; assay: In vitro antimicrobial activity against, Staphylococcus aureus ATCC 13709 tested at 25-0.1 ug/mL; format: functional
Procedure, shortened: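 Agar-dilution/streak assay giving the MIC in μg/mL, run against S. aureus ATCC 13709 within a seven-organism panel.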

[29] = test system: Staphylococcus aureus; assay: In vitro antimicrobial activity against, Staphylococcus aureus ATCC 13709,tested at 100-0.1 ug/mL; i=Inactive at highest concentration; format: functional, organism-based; procedure, shortened: as §1
[30] = test system: Staphylococcus aureus; assay: In vitro antimicrobial activity against, Staphylococcus aureus ATCC 13709,tested at 50-0.1 ug/mL;; format: functional; procedure, shortened: as §1
[31] = test system: Mycolicibacterium smegmatis; assay: In vitro antimicrobial activity against Mycobacterium smegmatis ATCC 607,tested at 100-0.1 ug/mL; i=Inactive at highest concentration; format: functional, organism-based; procedure, shortened: as §1

CC[N+](CC)(CC)Cc1cc2c(cc1OC)CCc1ccccc1-2.[Br-]
MIC [1]: inactive
MIC [2]: inactive
MIC [3]: 25 µg/mL
MIC [4]: 25 µg/mL

COc1ccccc1C[N+](C)(C)CSc1ccccc1.[Br-]
MIC [5]: 100 µg/mL
MIC [6]: inactive
MIC [7]: 50 µg/mL
MIC [8]: 50 µg/mL

Cc1cc2c(cc1O)CCc1ccccc1-2
MIC [5]: 6.25 µg/mL (≈ 29.7 µM)
MIC [9]: inactive
IC50 [10]: 24.5 µg/mL (≈ 117 µM)
MIC [11]: 25 µg/mL (≈ 119 µM)
IC50 [12]: 27.5 µg/mL (≈ 131 µM)
MIC [8]: 3.12 µg/mL (≈ 14.8 µM)

C=Cc1c(C)c(OC)cc2c1-c1ccc(OC)c(C)c1CC2
MIC [13]: inactive
MIC [14]: inactive
MIC [15]: inactive
MIC [16]: inactive

COc1cc2c(cc1C[N+](C)(C)CSc1ccccc1)CCc1ccccc1-2.[Br-]
MIC [17]: inactive
MIC [18]: inactive
MIC [19]: 3.12 µg/mL
MIC [20]: 6.25 µg/mL

Cc1cc2c(cc1O)CCc1c-2ccc(O)c1C
MIC [5]: 50 µg/mL (≈ 208 µM)
IC50 [21]: 9.3 µg/mL (≈ 38.7 µM)
MIC [22]: 50 µg/mL (≈ 208 µM)
IC50 [10]: 10.2 µg/mL (≈ 42.4 µM)
MIC [11]: 12.5 µg/mL (≈ 52 µM)
IC50 [12]: 17.5 µg/mL (≈ 72.8 µM)
MIC [8]: 6.25 µg/mL (≈ 26 µM)

C=Cc1c(C)c(O)cc2c1-c1ccc(O)c(C)c1CC2
IC50 [23]: 12.5 µg/mL (≈ 46.9 µM)
MIC [24]: inactive
MIC [25]: inactive
IC50 [26]: 13.8 µg/mL (≈ 51.8 µM)
MIC [27]: 12.5 µg/mL (≈ 46.9 µM)
MIC [28]: 25 µg/mL (≈ 93.9 µM)

COc1cc2c(cc1C[N+](C)(C)CSc1ccccc1)-c1ccc(OC)c(C)c1CC2.[Br-]
MIC [5]: 3.12 µg/mL
IC50 [21]: 0.9 µg/mL
MIC [22]: 12.5 µg/mL
IC50 [10]: 1.3 µg/mL
MIC [11]: 1.56 µg/mL
IC50 [12]: 0.3 µg/mL
MIC [8]: 1.56 µg/mL

COc1cc2c(cc1C)-c1ccccc1CC2
MIC [5]: 100 µg/mL (≈ 446 µM)
MIC [6]: inactive
MIC [29]: inactive
MIC [8]: 25 µg/mL (≈ 111 µM)

COc1cc2c(cc1C[N+](C)(C)CSc1ccccc1)-c1ccccc1CC2.[Br-]
MIC [5]: 12.5 µg/mL
IC50 [21]: 1.4 µg/mL
MIC [22]: 25 µg/mL
IC50 [10]: 3.7 µg/mL
MIC [11]: 1.56 µg/mL
IC50 [12]: 0.5 µg/mL
MIC [8]: 1.56 µg/mL

COC(=O)c1cc2c(cc1OC)CCc1ccccc1-2
MIC [1]: inactive
MIC [2]: inactive
MIC [3]: 25 µg/mL (≈ 93.2 µM)
MIC [30]: 50 µg/mL (≈ 186 µM)

COc1cc2c(cc1C)-c1ccc(OC)c(C)c1CC2
MIC [13]: inactive
MIC [6]: inactive
MIC [31]: inactive
MIC [29]: inactive

CCc1cc2c(cc1OC)-c1ccccc1CC2
MIC [1]: inactive
MIC [2]: inactive
MIC [3]: 3.12 µg/mL (≈ 13.1 µM)
MIC [4]: 25 µg/mL (≈ 105 µM)
